Measured values of several laboratories.

Compound	system	conditions	bioavailability [%]
Oc1ccc(C(c2ccc(O)cc2)(C(F)(F)F)C(F)(F)F)cc1	mouse, plasma	oral, 34 mg/kg, single dose	3 to 6
CCN1CC(=O)NC(CC(C)C)C(=O)N(C)C(C)C(=O)NC(CC(C)C)C(=O)N2CCCC2C(=O)N(CC2CCOCC2)CC(=O)NC(CC(C)C)C(=O)N(C)C(C)C(=O)NC(C)C(=O)N2CCCC2C1=O (centres unmarked)	mouse, plasma	oral, 200 mg/kg	50
O=C(NCC1CC1)c1cc(N2CC[C@H](O)C2)nc(N2CCC[C@@H](c3ccccc3)C2)n1	mouse, plasma	oral, 10 mg/kg	25
CCc1cc(OC)c2nccc(N3CCc4c(cc(Cn5ccnc5)cc4-c4cn(C)nc4C(F)(F)F)C3=O)c2c1	male CD-1 mouse, plasma	oral, 150 mg/kg	135
CCOc1ccc(Cc2cc([C@@H]3O[C@H](CO)[C@@H](O)[C@H](O)[C@H]3O)ccc2Cl)cc1	male C57BL/6 mouse, plasma	oral, 1 mg/kg	67
COc1cc(OC)c2nccc(N3CCc4c(cc(Cn5ccnc5)cc4-c4cn(C)nc4C(F)(F)F)C3=O)c2c1	male CD-1 mouse, plasma	oral, 50 mg/kg	452
CC[C@H](C)[C@@H]1NC(=O)[C@@](C)(NC(=O)[C@H](CCCNC(=N)N)NC(=O)[C@H](CC(C)C)NC(=O)[C@@H](NC(=O)[C@H](CCC(N)=O)NC(=O)[C@H](CC(C)C)NC(C)=O)[C@@H](C)O)CCCC=CCCC[C@@](C)(C(=O)N[C@@H](CC(C)C)C(=O)N[C@@H](Cc2ccc3ccccc3c2)C(N)=O)NC(=O)[C@H](CCCNC(=N)N)NC(=O)[C@H](CCC(N)=O)NC1=O	male BALB/c mouse, plasma	intraperitoneal, 5 mg/kg	81.1
CC(C)(C)c1cc(NC(=O)Nc2ccc(Oc3ccnc4[nH]c(=O)cnc34)cc2F)n(-c2ccccc2)n1	BALB/c mouse, plasma	oral, 10 mg/kg	54
CCc1cc(C(=O)NC)c2nccc(N3CCc4c(cc(Cn5ccnc5)cc4-c4cn(C)nc4C(F)(F)F)C3=O)c2c1	male CD-1 mouse, plasma	oral, 50 mg/kg	175
C=CC(=O)N1CC2CC(n3nc(-c4ccc(C(=O)Nc5ccccn5)cc4)c4c(N)ncnc43)CC2C1 (centres unmarked)	male BALB/c mouse, plasma	oral, 3 mg/kg	47
c1ccc2[nH]c(CNc3nc(N4CCOCC4)nc4c3ncn4-c3ccsc3)nc2c1	mouse, plasma	intravenous, 1 mg/kg	0
COc1cc2ccccc2cc1C(=O)NC(=S)Nc1ccc(-c2nc3ccccc3[nH]2)cc1	mouse, plasma	oral, 5 mg/kg	< 1
N[C@@H](CSSC[C@H](N)C(=O)O)C(=O)O	Kunming mouse, plasma	oral, 50 mg/kg	15.1
O=C(NCCN1CCCC1)c1cc(-c2ccc(CN3CCOCC3)cc2)nc2ccc(F)cc12	female NMRI mouse, blood	oral, 3 mg/kg	74
COc1ccc2nccc(N3CCc4c(cc(Cn5ccnc5)cc4-c4cn(C)nc4C(F)(F)F)C3=O)c2c1	male CD-1 mouse, plasma	oral, 50 mg/kg	110
OC[C@H]1O[C@@H](c2ccc(Cl)c(Cc3ccc(O[C@H]4CCOC4)cc3)c2)[C@H](O)[C@@H](O)[C@@H]1O	CD-1 mouse, plasma	oral, 10 mg/kg	25.6
Nc1ccc(-c2ccc3ncc4ccc(=O)n(-c5cccc(C(F)(F)F)c5)c4c3c2)cn1	male Swiss mouse, plasma	oral, 10 mg/kg	54
COc1nc2[nH]c(C(F)(F)F)nc2nc1Nc1ccc(OC(F)(F)F)cc1F	C57BL/6 mouse, plasma	oral, 10 mg/kg	21
CN1CCc2c(c3ccccc3n2Cc2ccc(C(=O)NO)cc2)C1	male CD-1 mouse, plasma	oral, 30 mg/kg	~6
CCc1ccc(Cc2cc([C@@H]3O[C@H](CO)[C@@H](O)[C@H](O)[C@H]3O)cc3c2CCC3)cc1	male C57BL/6 mouse, plasma	oral, 3 mg/kg	> 100
Cc1c(C(=O)Nc2ccccc2)sc(N)c1C(N)=O	male CD-1 mouse, plasma	oral, 10 mg/kg	34
COc1nc(-c2cc(C)c(N[C@@H](C)c3c(F)cc(F)cc3F)nn2)ccc1-n1cnc(C)c1	male CD-1 mouse, plasma	oral, 5 mg/kg, single dose	63.7
NC[C@@H]1O[C@H](O[C@H]2[C@@H](O)[C@H](O[C@@H]3[C@@H](O)[C@H](N)C[C@H](N)[C@H]3O[C@H]3O[C@H](CO)[C@@H](O)[C@H](O)[C@H]3N)O[C@@H]2CO)[C@H](N)[C@@H](O)[C@@H]1O	male BALB/c mouse, plasma	oral, 500 mg/kg	0.3
CC(C)(NC(=O)O[C@@H]1CN2CCC1CC2)c1csc(-c2ccc(F)cc2)n1	CD-1 mouse, plasma	oral, 10 mg/kg	74
CN[C@@H](C)C(=O)N[C@H]1CN(C(=O)CC(C)C)CC[C@H]2CC[C@@H](C(=O)NC(c3ccccc3)c3ccccc3)N2C1=O	SCID mouse, plasma	oral, 100 mg/kg, tumour-bearing	42.7
Cc1ccc2cncc(N3CCc4c(cc(Cn5ccnc5)cc4-c4cn(C)nc4C(F)(F)F)C3=O)c2c1	male CD-1 mouse, plasma	oral, 10 mg/kg	35
